Laboratory results: ChEMBL document CHEMBL3286311, “Novel and high affinity fluorescent ligands for the serotonin transporter based on (s)-citalopram” (ACS Med Chem Lett, 2014)
Active and inactive are the calls of the source. The rule behind the calls is not given here.

How the values were obtained:
[1] = target: T1, Sodium-dependent dopamine transporter (Homo sapiens, UniProt Q01959); assay: Inhibition of 2,5,6-[3H]-dopamine uptake at human DAT expressed in African green monkey COS7 cells at 10 uM incubated for 10 mins prior to radioligand addition measured after 5 mins by scintillation counting analysis; type: cell-based; details: COS-7
T1 sequence (Q01959 whole entry): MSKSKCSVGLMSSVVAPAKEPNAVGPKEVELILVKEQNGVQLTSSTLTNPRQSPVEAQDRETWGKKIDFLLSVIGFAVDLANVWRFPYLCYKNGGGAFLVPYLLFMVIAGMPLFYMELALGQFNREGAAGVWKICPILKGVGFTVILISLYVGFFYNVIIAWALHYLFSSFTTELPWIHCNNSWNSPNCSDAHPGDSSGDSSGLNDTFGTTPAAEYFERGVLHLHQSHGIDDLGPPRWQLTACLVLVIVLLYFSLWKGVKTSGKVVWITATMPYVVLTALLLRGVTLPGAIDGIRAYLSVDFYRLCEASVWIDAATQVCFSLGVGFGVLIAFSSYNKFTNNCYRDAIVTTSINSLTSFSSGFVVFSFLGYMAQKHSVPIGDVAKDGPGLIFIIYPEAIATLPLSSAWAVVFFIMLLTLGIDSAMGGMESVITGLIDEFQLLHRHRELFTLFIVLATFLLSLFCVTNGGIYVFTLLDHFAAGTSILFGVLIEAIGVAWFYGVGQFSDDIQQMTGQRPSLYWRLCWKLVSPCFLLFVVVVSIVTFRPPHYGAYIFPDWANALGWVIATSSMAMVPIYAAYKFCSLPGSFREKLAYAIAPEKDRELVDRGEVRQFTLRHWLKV

[2] = target: T2, Sodium-dependent noradrenaline transporter (Homo sapiens, UniProt P23975); assay: Inhibition of 2,5,6-[3H]-dopamine uptake at human NET expressed in African green monkey COS7 cells at 10 uM incubated for 10 mins prior to radioligand addition measured after 5 mins by scintillation counting analysis; type: cell-based; details: COS-7
T2 sequence (P23975 whole entry): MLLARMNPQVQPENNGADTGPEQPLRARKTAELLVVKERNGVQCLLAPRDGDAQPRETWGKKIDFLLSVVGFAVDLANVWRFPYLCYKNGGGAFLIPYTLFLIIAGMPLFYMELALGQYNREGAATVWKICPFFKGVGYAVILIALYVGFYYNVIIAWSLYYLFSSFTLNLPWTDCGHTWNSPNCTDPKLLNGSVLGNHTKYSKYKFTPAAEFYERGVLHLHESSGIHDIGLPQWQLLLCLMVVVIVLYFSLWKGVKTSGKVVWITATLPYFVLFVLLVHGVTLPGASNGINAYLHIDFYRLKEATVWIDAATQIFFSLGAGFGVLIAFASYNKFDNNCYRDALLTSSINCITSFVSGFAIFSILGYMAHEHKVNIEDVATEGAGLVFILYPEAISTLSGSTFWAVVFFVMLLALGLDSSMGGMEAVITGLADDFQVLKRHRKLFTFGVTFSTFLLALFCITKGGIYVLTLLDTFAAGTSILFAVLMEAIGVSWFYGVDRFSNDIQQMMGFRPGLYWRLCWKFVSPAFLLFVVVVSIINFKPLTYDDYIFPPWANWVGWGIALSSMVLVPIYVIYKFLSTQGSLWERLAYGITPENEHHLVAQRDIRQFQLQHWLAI

[3] = target: T3, Sodium-dependent serotonin transporter (Homo sapiens, UniProt P31645); assay: Inhibition of 5-hydroxy[3H]tryptamine uptake at human SERT expressed in African green monkey COS7 cells incubated for 10 mins prior to radioligand addition measured after 5 mins by scintillation counting analysis; type: cell-based, COS-7
Target sequence in this assay (P31645 whole entry): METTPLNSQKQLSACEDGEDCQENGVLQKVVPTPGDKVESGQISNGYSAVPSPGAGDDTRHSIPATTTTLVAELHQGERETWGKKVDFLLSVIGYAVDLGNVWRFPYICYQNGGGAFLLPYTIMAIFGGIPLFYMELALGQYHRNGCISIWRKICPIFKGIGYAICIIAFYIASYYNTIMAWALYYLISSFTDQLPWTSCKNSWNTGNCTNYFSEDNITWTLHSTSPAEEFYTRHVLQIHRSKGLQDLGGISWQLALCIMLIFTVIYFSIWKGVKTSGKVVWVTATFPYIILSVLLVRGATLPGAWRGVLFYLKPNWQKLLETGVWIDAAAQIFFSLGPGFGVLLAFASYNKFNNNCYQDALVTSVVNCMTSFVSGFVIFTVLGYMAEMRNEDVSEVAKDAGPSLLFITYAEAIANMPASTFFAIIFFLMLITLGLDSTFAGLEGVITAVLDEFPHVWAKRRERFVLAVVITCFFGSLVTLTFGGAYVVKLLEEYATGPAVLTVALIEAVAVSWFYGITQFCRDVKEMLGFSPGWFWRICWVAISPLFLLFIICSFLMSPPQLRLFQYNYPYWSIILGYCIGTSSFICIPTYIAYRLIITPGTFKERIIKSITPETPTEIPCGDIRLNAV

[4] = target: T3, Sodium-dependent serotonin transporter; assay: Displacement of [3H]-S-citalopram from human SERT expressed in African green monkey COS7 cells incubated for 10 mins prior to [3H]-S-citalopram addition measured after 2 hrs by scintillation counting analysis; type: cell-based, COS-7
Outline: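 Competition binding at hSERT in transiently transfected COS7 cells with [3H]-S-citalopram (2 nM) as radioligand. IC50 came from nonlinear regression and was converted to Ki using a Kd for [3H]-S-citalopram determined in parallel. SE interval is from pKi ± SE. Values are means of three to four experiments, each in triplicate.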
Target sequence in this assay (P31645 whole entry): as above

[5] = target: T3, Sodium-dependent serotonin transporter; assay: Binding affinity to N-terminal EGFP-tagged SERT (unknown origin) expressed in HEK293 cells at 20 nM after 10 mins by confocal laser scanning microscopy; type: cell-based
Outline: (§1)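 Live confocal imaging of HEK293 cells transiently expressing SERT with an N-terminal EGFP tag. Cells were incubated at room temperature with 20 nM ligand and imaged at 0, 1, 5, 10 or 20 min. Rhodamine signal was compared with the EGFP signal and merged with a transmission image. Paroxetine (100 μM) was coincubated as the specificity control. Three identical experiments were run.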
Target sequence in this assay (P31645 whole entry, looked up): as the sequence (P31645 whole entry) above

[6] = target: T3, Sodium-dependent serotonin transporter; assay: Binding affinity to N-terminal EGFP-tagged SERT (unknown origin) expressed in HEK293 cells at 20 nM after 10 mins by confocal laser scanning microscopy in presence of SERT inhibitor paroxetine; type: cell-based; outline: as §1
Target sequence in this assay (P31645 whole entry, looked up): as the sequence (P31645 whole entry) above

[7] = target: T3, Sodium-dependent serotonin transporter; assay: Binding affinity to N-terminal EGFP-tagged SERT (unknown origin) expressed in HEK293 cells at 20 nM by confocal laser scanning microscopy; type: cell-based; details: TDE = time-dependent effect; outline: as §1
Target sequence in this assay (P31645 whole entry, looked up): as the sequence (P31645 whole entry) above

[8] = target: T3, Sodium-dependent serotonin transporter; assay: Selectivity ratio of ZP455 Ki to compound Ki for human SERT
Target sequence in this assay (P31645 whole entry, looked up): as the sequence (P31645 whole entry) above

[9] = target: T1, Sodium-dependent dopamine transporter; assay: Inhibition of 2,5,6-[3H]-dopamine uptake at human DAT expressed in African green monkey COS7 cells incubated for 10 mins prior to radioligand addition measured after 5 mins by scintillation counting analysis; type: cell-based, COS-7
Outline: (§2)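 Uptake inhibition in transiently transfected COS7 cells, with 2,5,6-[3H]dopamine as substrate for both DAT and NET. IC50 came from nonlinear regression. Ki was calculated using the dopamine KM, which was determined in parallel. Values are means of three to four repeats, each in triplicate, with SE interval from pKI ± SE.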

[10] = target: T2, Sodium-dependent noradrenaline transporter; assay: Inhibition of 2,5,6-[3H]-dopamine uptake at human NET expressed in African green monkey COS7 cells incubated for 10 mins prior to radioligand addition measured after 5 mins by scintillation counting analysis; type: cell-based, COS-7; outline: as §2

Compound | inhibition [1] | inhibition [2] | Ki [3] [nM] | Ki [4] [nM] | Activity [5] | Activity [6] | Activity [7] | Ratio Ki [8] | Ki [9] [nM] | Ki [10] [nM]
CN(C)CCC[C@@]1(c2ccc(F)cc2)OCc2cc(C#N)ccc21 | inactive | inactive | – | – | – | – | – | – | – | –
CCN(CC)c1ccc2c(-c3ccc(S(=O)(=O)NCCCCCC(=O)NCCCCCN(C)CCC[C@@]4(c5ccc(F)cc5)OCc5cc(C#N)ccc54)cc3S(=O)(=O)[O-])c3ccc(=[N+](CC)CC)cc-3oc2c1 | inactive | inactive | 250 | 180 | – | – | – | – | – | –
CCN(CC)c1ccc2c(-c3ccc(S(=O)(=O)NCCCCCC(=O)NCc4ccc5c(c4)CO[C@@]5(CCCN(C)C)c4ccc(F)cc4)cc3S(=O)(=O)[O-])c3ccc(=[N+](CC)CC)cc-3oc2c1 | inactive | inactive | 34 | 3 | Active | inactive | tde | 75 | – | –
CCN(CC)c1ccc2c(-c3ccc(S(=O)(=O)NCCCCCC(=O)NCCCc4ccc5c(c4)CO[C@@]5(CCCN(C)C)c4ccc(F)cc4)cc3S(=O)(=O)[O-])c3ccc(=[N+](CC)CC)cc-3oc2c1 | inactive | inactive | 37 | 11 | – | – | – | – | – | –
CCN(CC)c1ccc2c(-c3ccc(S(=O)(=O)NCCCCCC(=O)NCCCN(C)CCC[C@@]4(c5ccc(F)cc5)OCc5cc(C#N)ccc54)cc3S(=O)(=O)[O-])c3ccc(=[N+](CC)CC)cc-3oc2c1 | inactive | inactive | 140 | 11 | – | – | – | – | – | –
CCN(CC)c1ccc2c(-c3ccc(S(=O)(=O)NCCCCCC(=O)NCCN4C5CCC4[C@@H](C(=O)OC)[C@@H](c4ccc(Cl)c(Cl)c4)C5)cc3S(=O)(=O)[O-])c3ccc(=[N+](CC)CC)cc-3oc2c1 (stereo not given in full) | – | – | 94 | – | – | – | – | – | 20 | 91
